Six compounds from article PMC11850876 (Scientific Reports, 2025) can be followed below.

Read-outs that look alike come from different tables or passages of the source.

Experiment [1] concerns healthy human breast epithelial (MCF-10 A) cell line. The experiment in a line: MTT cytotoxicity assay, MCF-10 A. Type of experiment: cell-based. Put shortly:
(§1)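 Cells came from the Pasteur Institute, Tehran, and were seeded at 5 × 10^4 cells/well. After 24 h, four concentrations of test compound were added in triplicate, with medium-only and 0.5% DMSO controls. Exposure was 48 and 72 h. MTT formazan was dissolved in DMSO and read at 570 nm. IC50 was taken from % inhibition (mean ± SD, n=3). SI = IC50 MCF-10 A / IC50 MCF-7.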
(Tetrazolium dyes change colour on reduction, which living cells bring about.)

Experiment [2] concerns MCF-7 breast cancer cell line. The experiment can be described thus: MTT cytotoxicity assay, MCF-7. To be noted: for IC50: Homo sapiens; for Selectivity Index (SI) 48 h: IC50 MCF-10 A / IC50 MCF-7, 48 h; for Selectivity Index (SI) 72 h: IC50 MCF-10 A / IC50 MCF-7, 72 h. Type of experiment: cell-based, human. A digest of the protocol:
as §1

Experiment [3] is described as follows: DPPH radical scavenging assay. Conditions: read-out: DPPH radical scavenging IC50 ± SD; DPPH 0.1 mM in MeOH, 60 min, 517 nm. Put shortly:
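Each test compound was prepared at 1.0 mg/mL in DMSO and mixed 1:1 by volume with 0.1 mM DPPH in MeOH. The mixture was kept in the dark at RT for 60 min. Absorbance was read at 517 nm against a DPPH control. % scavenging = (Abs control − Abs sample)/Abs control × 100.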
For orientation: DPPH is a stable violet radical that fades when it is reduced.

Where [4] appears, read: 48 h, read-out: IC50 ±SD MCF-10 A 48 h.
Setting [5] is: 72 h, read-out: IC50 ±SD MCF-10 A 72 h.
Where [6] appears, read: MCF7, 48 h, read-out: IC50 ±SD MCF-7 48 h.
[7] abbreviates: MCF7, 72 h, read-out: IC50 ±SD MCF-7 72 h.

For `NS(=O)(=O)c1ccc(/N=N/c2ccc(O)c(/C=N/c3ccc(O)cc3)c2)cc1` [Compound 3a, 4-((E)-(4-hydroxy-3-((E)-((4-hydroxyphenyl)imino)methyl)phenyl)diazenyl)benzenesulfonamide], the IC50 (commonly the midpoint of a concentration-inhibition curve) in experiment [1] (setting [4]) is 11.18 ± 0.012 µM; in experiment [1] (setting [5]), 1.98 ± 0.002 µM; in experiment [2] (setting [6]), 10.9 ± 0.005 µM; in experiment [2] (setting [7]), 9.49 ± 0.012 µM; in experiment [3] it was 13.2 ± 0.74 µM. Besides, in experiment [2], the “Selectivity Index (SI) 48 h” value amounted to 1.02. The “Selectivity Index (SI) 72 h” value in experiment [2] is 0.20.

In the case of `NS(=O)(=O)c1ccc(/N=N/c2ccc(O)c(/C=N/c3ccccc3O)c2)cc1` [Compound 3c, 4-((E)-(4-hydroxy-3-((E)-((2hydroxyphenyl)imino)methyl)phenyl)diazenyl)benzenesulfonamide], the IC50 in experiment [1] (setting [4]) turned out to be 16.82 ± 0.01 µM; in experiment [1] (setting [5]), 2.23 ± 0.001 µM; in experiment [2] (setting [6]) it was 21.16 ± 0.014 µM; in experiment [2] (setting [7]), 9.26 ± 0.002 µM; in experiment [3], 13.6 ± 0.95 µM. Also, the “Selectivity Index (SI) 48 h” value in experiment [2] is 0.79. Besides, the “Selectivity Index (SI) 72 h” value in experiment [2] turned out to be 0.24.

Consider `COc1ccc(/N=C/c2cc(/N=N/c3ccc(S(N)(=O)=O)cc3)ccc2O)cc1` [Compound 3f, 4-((E)-(4-hydroxy-3-((E)-((4-methoxyphenyl)imino)methyl)phenyl)diazenyl)benzenesulfonamid], for which the IC50 in experiment [1] (setting [4]) stood at 11.01 ± 0.016 µM; in experiment [1] (setting [5]) it was 2.67 ± 0.009 µM; in experiment [2] (setting [6]), 8.94 ± 0.013 µM; in experiment [2] (setting [7]), 7.62 ± 0.018 µM; in experiment [3] it was 14 ± 1.45 µM. Also, the “Selectivity Index (SI) 48 h” value in experiment [2] is recorded as 1.23. The “Selectivity Index (SI) 72 h” value in experiment [2] was 0.35.

`NC(=S)N/N=C/c1cc(/N=N/c2ccc(S(N)(=O)=O)cc2)ccc1O` [Compound 3j, 2-((E)-2-hydroxy-5-((E)-(4-sulfamoylphenyl)diazenyl)benzylidene)hydrazine-1-carbothioamide]: the IC50 in experiment [1] (setting [4]) amounted to 17.43 ± 0.019 µM; in experiment [1] (setting [5]), 11.26 ± 0.008 µM; in experiment [2] (setting [6]) it was 6.52 ± 0.007 µM; in experiment [2] (setting [7]) it was 5.27 ± 0.006 µM; in experiment [3], 12.4 ± 0.55 µM. Further, the “Selectivity Index (SI) 48 h” value in experiment [2] is reported as 2.67. Besides, the “Selectivity Index (SI) 72 h” value in experiment [2] is recorded as 2.13.

For the compound `COc1cccc2c1C(=O)c1c(O)c3c(c(O)c1C2=O)C[C@@](O)(C(=O)CO)C[C@@H]3O[C@H]1C[C@H](N)[C@H](O)[C@H](C)O1` [Doxorubicin, reference compound], the IC50 in experiment [1] (setting [4]) came out at 13.2 ± 0.1 µM; in experiment [1] (setting [5]), 2.85 ± 0.1 µM; in experiment [2] (setting [6]), 3.42 ± 0.1 µM; in experiment [2] (setting [7]), 0.68 ± 0.1 µM. Further, the “Selectivity Index (SI) 48 h” value in experiment [2] is on record as 3.86. For the same compound, the “Selectivity Index (SI) 72 h” value in experiment [2] is 4.20.

Turning to `O=C1O[C@H]([C@@H](O)CO)C(O)=C1O` [ascorbic acid, reference compound], the IC50 in experiment [3] worked out at 13.6 ± 0.38 µM.
